Tests used:
[1] = test system: TLX-5; experiment: In vivo antitumor activity against the TLX5 lymphoma cell line in mouse species CBA/CA after intraperitoneal administration (inoculum cells-2x10E5,sc) at the dose of 20 mg/kg; type: functional
How it was run: (§1)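 CBA/CA mice were inoculated with 2 × 10^5 TLX5 lymphoma cells. Drug given intraperitoneally in 10% Me2SO in arachis oil, 5 mice per dose, and the experiment lasted 60 days. Survivors at 60 days were recorded. T/C % = mean death day of treated animals / mean death day of control animals.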

[2] = test system: TLX-5; experiment: In vivo antitumor activity against the TLX5 lymphoma cell line in mouse species CBA/CA after intraperitoneal administration (inoculum cells-2x10E5,sc) at the dose of 40 mg/kg; type: functional; how it was run: as §1
[3] = test system: TLX-5; experiment: In vivo antitumor activity against the TLX5 lymphoma cell line in mouse species CBA/CA after intraperitoneal administration (inoculum cells-2x10E5,sc) at the dose of 80 mg/kg; type: functional; how it was run: as §1
[4] = test system: TLX-5; experiment: (§2) In vivo antitumor activity against the TLX5 lymphoma cell line in mouse species CBA/CA after intraperitoneal administration (inoculum cells-2x10E5,sc) at the dose of 160 mg/kg; type: functional
How it was run: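 CBA/CA mice were implanted sc with 2 × 10^5 TLX5 lymphoma cells. Compound was given ip on day 3 in 10% Me2SO in arachis oil, over 60 days, in groups of 5. T/C% = mean death day of treated/mean death day of controls. Survivors to day 60 were counted.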

[5] = test system: TLX-5; experiment: In vivo antitumor activity against the TLX5 lymphoma cell line in mouse species CBA/CA after intraperitoneal administration (inoculum cells-2x10E5,sc) at the dose of 20 mg/kg on 5th day; type: functional
[6] = test system: TLX-5; experiment: In vivo antitumor activity against the TLX5 lymphoma cell line in mouse species CBA/CA after intraperitoneal administration (inoculum cells-2x10E5,sc) at the dose of 320 mg/kg on 5th day; type: functional
[7] = test system: TLX-5; experiment: In vivo antitumor activity against the TLX5 lymphoma cell line in mouse species CBA/CA after intraperitoneal administration (inoculum cells-2x10E5,sc) at the dose of 40 mg/kg on 5th day; type: functional
[8] = test system: TLX-5; experiment: In vivo antitumor activity against the TLX5 lymphoma cell line in mouse species CBA/CA after intraperitoneal administration (inoculum cells-2x10E5,sc) at the dose of 80 mg/kg on 5th day; type: functional
[9] = test system: L1210; experiment: In vivo antitumor activity against the L1210 leukemia cell line in mouse species B6D2F1 after peroral administration (inoculum cells-10E5,ip) at the dose of 80 mg/kg on 10th day; type: functional; details: route oral
How it was run: (§3)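 B6D2F1 mice were inoculated with 10^5 L1210 leukemia cells, ip or iv as the line states. Compound was given orally as a suspension in 1% (carboxymethyl)cellulose in water, dosed on day 1 or 3, over 28–39 days. T/C% = mean death day of treated/mean death day of controls. Survivors to the end were counted in groups of 7–8.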

[10] = test system: TLX-5; experiment: In vivo antitumor activity against the TLX5 lymphoma cell line in mouse species CBA/CA after intraperitoneal administration (inoculum cells-2x10E5,sc) at the dose of 10 mg/kg on 5th day; type: functional
[11] = test system: TLX-5; experiment: In vivo antitumor activity against the TLX5 lymphoma cell line in mouse species CBA/CA after intraperitoneal administration (inoculum cells-2x10E5,sc) at the dose of 5 mg/kg on 5th day; type: functional
[12] = test system: TLX-5; experiment: as §2; type: functional; how it was run: as §1; remark: listed apart in the source
[13] = test system: TLX-5; experiment: In vivo antitumor activity against the TLX5 lymphoma cell line in mouse species CBA/CA after intraperitoneal administration (inoculum cells-2x10E5,sc) at the dose of 320 mg/kg; type: functional; how it was run: as §1
[14] = test system: TLX-5; experiment: In vivo antitumor activity against the TLX5 lymphoma cell line in mouse species CBA/CA after intraperitoneal administration (inoculum cells-2x10E5,sc) at the dose of 160 mg/kg on 5th day; type: functional
[15] = test system: TLX-5; experiment: In vivo antitumor activity against the TLX5 lymphoma cell line in mouse species CBA/CA after intraperitoneal administration (inoculum cells-2x10E5,sc) at the dose of 320 mg/kg on 3rd day
[16] = test system: L1210; experiment: In vivo antitumor activity against the L1210 leukemia cell line in mouse species B6D2F1 after peroral administration (inoculum cells-10E5,iv) at the dose of 40 mg/kg; type: functional; details: route oral
[17] = test system: L1210; experiment: In vivo antitumor activity against the L1210 leukemia cell line in mouse species B6D2F1 after peroral administration (inoculum cells-10E5,iv) at the dose of 10 mg/kg; type: functional; details: route oral
[18] = test system: L1210; experiment: In vivo antitumor activity against the L1210 leukemia cell line in mouse species B6D2F1 after peroral administration (inoculum cells-10E5,iv) at the dose of 20 mg/kg; type: functional; details: route oral
[19] = test system: L1210; experiment: In vivo antitumor activity against the L1210 leukemia cell line in mouse species B6D2F1 after peroral administration (inoculum cells-10E5,iv) at the dose of 10 mg/kg on 7th day; type: functional; details: route oral
[20] = test system: L1210; experiment: In vivo antitumor activity against the L1210 leukemia cell line in mouse species B6D2F1 after peroral administration (inoculum cells-10E5,iv) at the dose of 40 mg/kg on 7th day; type: functional; details: route oral; how it was run: as §3
[21] = test system: TLX-5; experiment: In vivo antitumor activity against the TLX5 lymphoma cell line in mouse species CBA/CA after intraperitoneal administration (inoculum cells-2x10E5,sc) at the dose of 10 mg/kg; type: functional
[22] = test system: L1210; experiment: In vivo antitumor activity against the L1210 leukemia cell line in mouse species B6D2F1 after peroral administration (inoculum cells-10E5,iv) at the dose of 20 mg/kg on 7th day; type: functional; details: route oral; how it was run: as §3
[23] = test system: L1210; experiment: In vivo antitumor activity against the L1210 leukemia cell line in mouse species B6D2F1 after peroral administration (inoculum cells-10E5,iv) at the dose of 200 mg/kg; type: functional; details: route oral
[24] = test system: L1210; experiment: In vivo antitumor activity against the L1210 leukemia cell line in mouse species B6D2F1 after peroral administration (inoculum cells-10E5,iv) at the dose of 100 mg/kg; type: functional; details: route oral
[25] = test system: L1210; experiment: In vivo antitumor activity against the L1210 leukemia cell line in mouse species B6D2F1 after peroral administration (inoculum cells-10E5,iv) at the dose of 50 mg/kg; type: functional; details: route oral
[26] = test system: L1210; experiment: In vivo antitumor activity against the L1210 leukemia cell line in mouse species B6D2F1 after peroral administration (inoculum cells-10E5,iv) at the dose of 100 mg/kg on 7th day; type: functional; details: route oral; how it was run: as §3
[27] = test system: L1210; experiment: In vivo antitumor activity against the L1210 leukemia cell line in mouse species B6D2F1 after peroral administration (inoculum cells-10E5,iv) at the dose of 200 mg/kg on 10th day; type: functional; details: route oral; how it was run: as §3
[28] = test system: L1210; experiment: In vivo antitumor activity against the L1210 leukemia cell line in mouse species B6D2F1 after peroral administration (inoculum cells-10E5,iv) at the dose of 50 mg/kg on 7th day; type: functional; details: route oral; how it was run: as §3
[29] = test system: L1210; experiment: In vivo antitumor activity against the L1210 leukemia cell line in mouse species B6D2F1 after peroral administration (inoculum cells-10E5,ip) at the dose of 10 mg/kg on 10th day; type: functional; details: route oral; how it was run: as §3

Row | Structure (SMILES) | T/C [1] [%] | T/C [2] [%] | T/C [3] [%] | Survivors [5] | Survivors [7] | Survivors [8] | Survivors [14] | other results
1 | O=C(NC1CCCCC1)c1ncn2c(=O)n(CCCl)nnc12 | 109 | 125 | >277 | 0 | 0 | 1 | – | Survivors [4]: 0; Survivors [6]: 0
2 | CNC(=O)c1ncn2c(=O)n(CCCl)nnc12 | >154 | – | – | – | – | 0 | – | Survivors [9]: 0; Survivors [10]: 0; Survivors [11]: 0
3 | CCSC(=O)c1ncn2c(=O)n(CCCl)nnc12 | 106 | 104 | 108 | 0 | 0 | 0 | 0 | T/C [12]: 119%; T/C [13]: 125%; Survivors [15]: 0
4 | O=C(NCCCl)c1ncn2c(=O)n(CCCl)nnc12 | 142 | >361 | – | 0 | 3 | 0 | – | T/C [16]: 227%; T/C [17]: 121%; T/C [18]: 183%; Survivors [19]: 0; Survivors [20]: 0; T/C [21]: 103%; Survivors [10]: 0; Survivors [22]: 0
5 | CC(C)(C)NC(=O)c1ncn2c(=O)n(CCCl)nnc12 | – | – | – | – | – | – | – | T/C [23]: 307%; T/C [24]: 149%; T/C [25]: 132%; Survivors [26]: 0; Survivors [27]: 0; Survivors [28]: 0
6 | CN(C)C(=O)c1ncn2c(=O)n(CCCl)nnc12 | – | – | – | 0 | – | – | 0 | Survivors [29]: 0; Survivors [9]: 0
7 | O=C(N[N+](=O)[O-])c1ncn2c(=O)n(CCCl)nnc12 | 109 | 101 | 118 | 0 | 0 | 0 | 2 | T/C [12]: >354%; Survivors [6]: 0

From ChEMBL document CHEMBL1125112, “Antitumor imidazotetrazines. 20. Preparation of the 8-acid derivative of mitozolomide and its utility in the preparation of active antitumor agents” (1990)
